Data on nine molecules can be found in ChEMBL document CHEMBL1127414 (J Med Chem, 1994).

Converted amounts (≈) assume the structure as drawn.

Assay [1] concerns HepG2. Kind of assay: Concentration required to inhibit cholesterol synthesis in Hep G2 cells. It counts as functional, cell-based. Particulars: Homo sapiens; call rule not given here. The essentials: (§1)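 Hep G2 cells held 2 days in lipoprotein-depleted FBS to stimulate sterol synthesis, then given inhibitor in serum-free medium for 2 h. 15 μCi [5-3H]mevalonate (0.2 mCi/mmol) added for 1 h. Cells washed and saponified, and radioactivity counted by scintillation.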

In assay [2] the target is T1, Squalene synthase (Rattus norvegicus, UniProt Q02769).
T1 sequence (Q02769 whole entry): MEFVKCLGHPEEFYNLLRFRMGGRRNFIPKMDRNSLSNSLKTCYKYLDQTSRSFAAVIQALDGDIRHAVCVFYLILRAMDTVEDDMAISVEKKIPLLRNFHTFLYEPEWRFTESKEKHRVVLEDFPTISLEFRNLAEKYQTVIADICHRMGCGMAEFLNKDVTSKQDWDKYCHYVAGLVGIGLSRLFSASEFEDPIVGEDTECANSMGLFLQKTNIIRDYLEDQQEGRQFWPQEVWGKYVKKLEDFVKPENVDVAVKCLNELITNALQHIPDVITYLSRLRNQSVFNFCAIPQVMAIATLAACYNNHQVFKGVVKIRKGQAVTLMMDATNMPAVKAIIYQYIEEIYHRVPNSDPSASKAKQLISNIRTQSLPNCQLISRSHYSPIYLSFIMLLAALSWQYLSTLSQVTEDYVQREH
The assay is described as follows: Tested for inhibition against squalene synthase enzyme in rat liver.

Assay [3] concerns the target T2, Squalene synthase (Rattus norvegicus) (UniProt Q02769).
T2 sequence (whole entry): T1 sequence (Q02769 whole entry)
Kind of assay: Concentration required to inhibit rat liver squalene synthase enzyme relative to control (L-694,599). The gist of the method: (§2)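 Enzyme from rat liver. […] Inhibitors added in DMSO (0.3% final) as 3-fold serial dilutions, usually up to 30 ng/mL (about 40 nM). IC50 read from % inhibition vs log concentration.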

In assay [4] the test system is HepG2. The assay is described as follows: Concentration of compound required to inhibit cholesterol synthesis in Hep G2 cells relative to control (IC50 of L-694,599). Type of assay: functional, Homo sapiens. The essentials: as §1
Assay [5] has as its system Mus musculus. The assay is described as follows: Tested for its ability to inhibit the incorporation of [5-3H]-mevalonolactone into cholesterol by in vivo mouse assay by peroral administration at a dose of 40 mg/kg. Particulars: route oral. It counts as functional. The gist of the method:
(§3)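 Female Swiss Webster mice (~25 g), six per group, dosed po by gavage with inhibitor suspended in 5% emulphor. 30 min later, 0.5 μCi/mouse [5-3H]mevalonolactone in saline given sc. Livers removed 30 min after that and saponified in KOH/EtOH overnight at 55 °C, then petroleum-ether extracted. Nonsaponifiable dpm counted. Compounds first tested at a single dose (typically 12 or 24 mg/kg).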

The target of assay [6] is T2, Squalene synthase (Rattus norvegicus). The assay is described as follows: concentration required to inhibit rat liver squalene synthase enzyme relative to control (L-694,599). The gist of the method: as §2
For assay [7], the system named is Mus musculus. The assay is described as follows: Tested for its ability to inhibit the incorporation of [5-3H]-mevalonolactone into cholesterol by in vivo mouse assay by peroral administration at a dose of 12 mg/kg. Type of assay: functional. Particulars: route oral. The essentials: as §3
Assay [8] addresses T1, Squalene synthase. Kind of assay: Concentration required for inhibition of rat liver squalene synthase enzyme at 161 nM; Not active.
The target of assay [9] is T3, Squalene synthase (Mus musculus) (UniProt P53798).
T3 sequence (whole entry): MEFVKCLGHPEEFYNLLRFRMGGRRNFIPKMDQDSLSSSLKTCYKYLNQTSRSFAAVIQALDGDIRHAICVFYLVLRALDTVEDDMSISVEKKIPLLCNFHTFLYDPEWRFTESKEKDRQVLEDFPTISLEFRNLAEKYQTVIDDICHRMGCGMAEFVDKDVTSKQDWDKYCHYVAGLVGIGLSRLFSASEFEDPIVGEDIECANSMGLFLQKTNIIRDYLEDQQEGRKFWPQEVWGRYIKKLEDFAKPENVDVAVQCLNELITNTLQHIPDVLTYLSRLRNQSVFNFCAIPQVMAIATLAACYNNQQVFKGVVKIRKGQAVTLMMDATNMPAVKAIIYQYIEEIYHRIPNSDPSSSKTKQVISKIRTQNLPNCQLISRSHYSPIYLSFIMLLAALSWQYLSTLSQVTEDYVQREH
The assay is described as follows: Tested for the effective dose required for the incorporation of [5-3H]-mevalonolactone into cholesterol by in vivo mouse assay by peroral administration. It counts as functional, organism-based. The gist of the method:
as §3

Assay [10] has as its system HepG2. The assay is described as follows: Concentration required to inhibit cholesterol synthesis in Hep G2 cells relative to control (IC50 of L-694,599). It counts as functional, Homo sapiens. The gist of the method:
as §1

The subject of the next assay is Candida parapsilosis. Kind of assay: Concentration required to inhibit growth of MY 1010 strain of Candida parapsilosis. Type of assay: functional. Particulars: Lodderomyces parapsilosis. The gist of the method: (§4)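 Broth microdilution against a panel of clinically relevant fungal strains. Read-out was the minimum fungicidal concentration in μg/mL.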
In another assay the test system is Trichophyton benhamiae. Kind of assay: Concentration required to inhibit growth of MF 4864 strain of Trichophyton mentagrophytes. It counts as functional, Arthroderma benhamiae. The essentials: as §4
The subject of a further assay is Candida tropicalis. Kind of assay: Concentration required to inhibit growth of MY 1012 strain of Candida tropicalis. Type of assay: functional. The essentials:
as §4

Assay [11] concerns Cryptococcus neoformans. The assay is described as follows: Concentration required to inhibit growth of MY 2061 strain of Cryptococcus neoformans. It counts as functional. The essentials:
as §4

Another assay relates to Aspergillus fumigatus. Kind of assay: Concentration required to inhibit growth of MF 4839 strain of Aspergillus fumigatus. It counts as functional. The essentials: as §4
In assay [12] the test system is Mus musculus. The assay is described as follows: Ability to inhibit the incorporation of [5-3H]-mevalonolactone into cholesterol by in vivo mouse assay by peroral administration at a dose of 24 mg/kg. Type of assay: functional. Particulars: route oral. The gist of the method:
as §3

For assay [13], the system named is Candida albicans. Kind of assay: Concentration required to inhibit growth of MY 1055 strain of Candida albicans. Type of assay: functional. The essentials:
as §4

Assay [14] concerns Cryptococcus neoformans. The assay is described as follows: Concentration required to inhibit growth of MY 1051 strain of Cryptococcus neoformans. Type of assay: functional. The gist of the method:
as §4

In assay [15] the test system is Candida albicans. The assay is described as follows: Concentration required to inhibit growth of MY 1750 strain of Candida albicans. Type of assay: functional. The gist of the method:
as §4

`C=C(CCC12OC(C(=O)O)C(O)(C(=O)O)C(C(=O)O)(O1)[C@H](OCCCCCCCCCCCOc1ccccc1)[C@H]2O)[C@@H](OC(C)=O)[C@H](C)Cc1ccccc1` (stereo partly drawn): the IC50 in the assay on HepG2 [1] was 1300 nM; against Squalene synthase [2], 0.06 nM. Further, the Relative activity in [3] amounted to 2; in the assay with HepG2 [4] it was 6.38.

In turn, `C=C(CCC12OC(C(=O)O)C(O)(C(=O)O)C(C(=O)O)(O1)[C@H](OCCCCCCCCOc1ccccc1)[C@H]2O)[C@@H](OC(C)=O)[C@H](C)Cc1ccccc1` (stereo partly drawn) showed an IC50 against Squalene synthase [2] of 0.16 nM. For the same molecule, the inhibition in vivo at 40 mg/kg in the assay with Mus musculus [5] stood at 4%. In addition, in assay [6], the Relative activity was found to be 0.81.

`CCCC(=O)O[C@@H]1[C@@H](O)C2(CCCCc3ccccc3)OC(C(=O)O)C(O)(C(=O)O)C1(C(=O)O)O2` (stereo partly drawn) yielded an IC50 at Squalene synthase [2] of more than 3000 nM. Further, the inhibition in vivo at 12 mg/kg in the assay with Mus musculus [7] was determined as 5%. This molecule had a Relative activity in assay [3] of 0.

For `C=C(CCC12OC(C(=O)O)C(OCCC)(C(=O)O)C(C(=O)O)(O1)[C@H](O)[C@H]2O)[C@@H](OC(C)=O)[C@H](C)Cc1ccccc1` (stereo partly drawn), the IC50 result at Squalene synthase [8] is recorded as “Not Active”.

In the case of `C=C(CCC12OC(C(=O)O)C(O)(C(=O)O)C(C(=O)O)(O1)[C@H](OC(=O)CCC(=O)O)[C@H]2O)[C@@H](OC(C)=O)[C@H](C)Cc1ccccc1` (stereo partly drawn), in the assay on Mus musculus [7], the inhibition in vivo at 12 mg/kg was -20%. Also, the IC50 entry against Squalene synthase [8] was “Not Active”. The molecule further gave an ED50 in assay [9] of more than 12 mg/kg.

Turning to `C=C(CCC12OC(C(=O)O)C(O)(C(=O)O)C(C(=O)O)(O1)[C@H](OCCCCCCCCCC)[C@H]2O)[C@@H](OC(C)=O)[C@H](C)Cc1ccccc1` (stereo partly drawn), the IC50 in the assay with HepG2 [1] came out at 2200 nM; against Squalene synthase [2] it was 0.21 nM. For the same molecule, the inhibition in vivo at 40 mg/kg with Mus musculus [5] stood at 28%. The Relative activity turned out to be 4.09 in the assay with HepG2 [10] and 1.43 in [6].

On to `C=C(CCC12OC(C(=O)O)C(OCCC)(C(=O)O)C(C(=O)O)(O1)[C@H](OCCC)[C@H]2O)[C@@H](OC(C)=O)[C@H](C)Cc1ccccc1` (stereo partly drawn), for which the IC50 result against Squalene synthase [8] is recorded as “Not Active”.

In the case of `C=C(CCC12OC(C(=O)O)C(O)(C(=O)O)C(C(=O)O)(O1)[C@H](OC(=O)NCCCCCCCCCC)[C@H]2O)[C@@H](OC(C)=O)[C@H](C)Cc1ccccc1` (stereo partly drawn), the MFC in the assay on Candida parapsilosis worked out at 8 µg/mL (≈ 11.1 µM); against Trichophyton benhamiae, 2 µg/mL (≈ 2.77 µM); against Candida tropicalis it was 16 µg/mL (≈ 22.2 µM); against Cryptococcus neoformans [11] it was 0.5 µg/mL (≈ 0.693 µM); against Aspergillus fumigatus, 32 µg/mL (≈ 44.3 µM); against Candida albicans [13], 8 µg/mL (≈ 11.1 µM). The MFC against Cryptococcus neoformans [14] and in the assay with Candida albicans [15] was 4 µg/mL (≈ 5.54 µM) throughout. The molecule further yielded an IC50 in the assay on HepG2 [1] of 3600 nM. Besides, the inhibition in vivo at 24 mg/kg in the assay with Mus musculus [12] was determined as 4%.

In turn, `CCCC(=O)O[C@@H]1[C@@H](O)C2(CCCC[C@H](C)Cc3ccccc3)OC(C(=O)O)C(O)(C(=O)O)C1(C(=O)O)O2` (stereo partly drawn) registered an IC50 against Squalene synthase [2] of 110 nM. The inhibition in vivo at 12 mg/kg in the assay with Mus musculus [7] is -3%. The molecule further returned a Relative activity in assay [3] of 0.0026.
